Assay [1] is described as follows: (§1) Cytotoxicity against human SCL37'6 cells by MTT assay. The format is functional. Particulars: read-out: ED50 (the source's name). Summed up: (§2)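 Human stomach cancer cells grown in RPMI-1640 complete medium; test materials prepared and cells cultured in medium with 0.25% DMSO. Serial dilutions at 250, 125, 62.5, 31.25 and 15.63 μg/mL, three replicates per concentration. Percent mortality by MTT, with cells in medium or medium-DMSO taken as 100% survival; ED50 (μM) derived, mean ± standard error. Vinblastine sulfate and mitomycin C as positive controls.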
For orientation: Tetrazolium dyes change colour on reduction, which living cells bring about.

Assay [2] is described as follows: (§3) Cytotoxicity against human SCL cells by MTT assay. It is filed as functional. Particulars: read-out: ED50 (the source's name). The gist of the method:
as §2

Assay [3] relates to NUGC-4. Description: Cytotoxicity against human NUGC4 cells by MTT assay. The format is functional. The note with it: for EC50: read-out: ED50 (the source's name). Summed up:
as §2

Assay [4] in a line: Cytotoxicity against human SCL6 cells by MTT assay. The format is functional. The note with it: read-out: ED50 (the source's name). The gist of the method:
as §2

The nature of assay [5]: (§4) Cytotoxicity against human KATO III cells by MTT assay. The format is functional, KATO III cell. The note with it: read-out: ED50 (the source's name). The gist of the method:
as §2

Assay [6] can be described thus: (§5) Cytotoxicity against human SCL9 cells by MTT assay. It is filed as functional. The note with it: read-out: ED50 (the source's name). Summed up: as §2
For assay [7], the system named is SCL37'6. The description is as §1. It is filed as functional. The gist of the method:
as §2

Assay [8] concerns SCL. Described as §3. The format is functional. The gist of the method: as §2
Assay [9] deals with SCL-6 (Homo sapiens). Description: Cytotoxicity against human SCL6 cells by MTT assay.
Assay [10] concerns KATO III cell. The assay is described as §4. It is filed as functional. The gist of the method: as §2
Assay [11] has as its system SCL9. The description is as §5. It is filed as functional. The gist of the method: as §2

Structures can show the parent of a compound that is named as a salt. Active and inactive are the calls of the source. No cut-off for these calls is given here.

`CC1(C)[C@@H](O)CC[C@@]2(C)[C@H]1[C@H](OC(=O)c1ccccc1)C[C@H]1CC(=O)[C@]3(C)CC[C@]12C3`: the EC50 turned out to be 45.8 µM in [1]; 19.5 µM in assay [2]; 123 µM in assay [3]; 62.9 µM in [4]; 71.7 µM in assay [5]; 57.9 µM in assay [6].

On to `CC1(C)CC[C@]2(C)CC[C@]3(C)[C@H]4CC=C5[C@@H](CC[C@H](O)C5(C)C)[C@]4(C)CC[C@@]3(C)[C@@H]2C1`, for which the outcome in assay [7], in [8], in [3], in assay [9], in [10] and in [11] was inactive.

Consider `COc1ccc2[nH]c(=O)oc2c1`, for which the outcome in assay [7], in assay [8], in assay [3], in assay [9], in assay [10] and in assay [11] was inactive.

`C[C@@]12CC[C@]3(C1)[C@H](CC2=O)C[C@@H](OC(=O)c1ccccc1)[C@@H]1[C@]3(C)CCC[C@]1(C)C(=O)O` [4-EPI-SCOPADULCIC ACID B]: the EC50 in [1] came out at 59.3 µM; in [2], 37 µM; in assay [3] it was 110 µM; in assay [4], 137 µM; in assay [5] it was 124 µM; in [6], 48.3 µM.

For the molecule `C[C@@]12CC[C@]3(C1)[C@@H](C[C@@H](OC(=O)c1ccccc1)[C@H]1[C@](C)(CO)CCC[C@@]13C)C[C@@H]2O` [DULCIDIOL], the EC50 is 42.6 µM in [1]; 45.3 µM in assay [2]; 105 µM in assay [3]; 46 µM in assay [4]; 29 µM in [5]; 41.6 µM in [6].

On to `CO[C@@]12[C@H](COC(N)=O)C3=C(C(=O)C(C)=C(N)C3=O)N1C[C@@H]1N[C@@H]12` [MITOMYCIN], for which the EC50 in assay [1] amounted to 19 µM; in assay [2] it was 20.2 µM; in assay [3] it was 19.1 µM; in [4], 20.7 µM; in [5], 49 µM; in [6], 17.4 µM.

With `C=C1C[C@@H](OC(=O)c2ccccc2)C2[C@](C)(CO)CCC[C@]2(C)[C@@H]1CC/C(C)=C/CO` (some centres undefined) [SCOPADIOL], the EC50 in [1] stood at 8.9 µM; in assay [2], 22.8 µM; in assay [3] it was 16.6 µM; in [4] it was 12.2 µM; in assay [5] it was 9.7 µM; in [6], 12.2 µM.

As to `C[C@@]12CC[C@]3(C1)[C@H](CC2=O)C[C@@H](OC(=O)c1ccccc1)[C@H]1[C@](C)(CO)CCC[C@@]13C` [SCOPADULCIOL], the EC50 in assay [1] is 24.4 µM; in assay [2], 22 µM; in assay [3], 33.3 µM; in [4] it was 32.8 µM; in assay [5], 35.5 µM; in [6], 37.7 µM.

Consider `CC[C@]1(O)C[C@@H]2CN(CCc3c([nH]c4ccccc34)[C@@](C(=O)OC)(c3cc4c(cc3OC)N(C)[C@H]3[C@@](O)(C(=O)OC)[C@H](OC(C)=O)[C@]5(CC)C=CCN6CC[C@]43[C@@H]65)C2)C1` [VINBLASTINE SULFATE], for which the EC50 in assay [1] is 5.3 µM; in assay [2], 5.9 µM; in assay [3] it was 5.3 µM; in [4], 6.1 µM; in assay [5], 6.1 µM; in assay [6], 5.3 µM.
